Measurements taken from ChEMBL document CHEMBL4330069, “Boosting the efficacy of anti-MRSA β-lactam antibiotics via an easily accessible, non-cytotoxic and orally bioavailable FtsZ inhibitor” (Eur J Med Chem, 2019).
The source made the active and inactive calls. No cut-off for these calls is given here.

Assays:
[1] = target: T1, Cell division protein FtsZ (Staphylococcus aureus) (UniProt P0A031); experiment: Inhibition of Staphylococcus aureus N-terminal 6His-tagged FtsZ polymerization expressed in Escherichia coli BL21 (DE3) assessed as thin strands at 100 uM in presence of GTP by TEM analysis
T1 sequence (whole entry): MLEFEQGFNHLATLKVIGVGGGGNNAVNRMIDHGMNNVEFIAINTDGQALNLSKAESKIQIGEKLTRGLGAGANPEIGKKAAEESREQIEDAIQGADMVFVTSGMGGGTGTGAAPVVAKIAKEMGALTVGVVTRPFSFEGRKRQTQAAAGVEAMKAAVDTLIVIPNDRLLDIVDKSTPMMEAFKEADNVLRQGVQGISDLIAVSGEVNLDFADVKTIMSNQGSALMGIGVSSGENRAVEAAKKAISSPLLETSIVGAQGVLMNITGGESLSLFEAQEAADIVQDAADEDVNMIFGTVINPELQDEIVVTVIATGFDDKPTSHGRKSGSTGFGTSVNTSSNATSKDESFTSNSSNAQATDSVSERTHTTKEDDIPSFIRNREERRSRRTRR
How it was run: (§1)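 Purified S. aureus FtsZ was incubated with GTP and compound at 0, 50 or 100 µM. Filaments were then imaged by transmission electron microscopy.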

Staphylococcus aureus [2] = experiment: Synergistic antibacterial activity against Staphylococcus aureus ATCC BAA-41 at 1 to 16 times MIC in presence of methicillin after 21 hrs by time kill assay; type: functional, organism-based
How it was run: (§2)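 Colony of strain grown 16 h in CA-MH broth at 37 °C with shaking, diluted 100-fold and grown to mid-log (OD595 0.8), then set at 5×10^5 CFU/mL. […] Sampled at 0, 2.5, 5, 7.5, 21, 24 h, diluted and plated on drug-free CA-MH agar, 24 h at 37 °C; triplicates.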

[3] = target: T1, Cell division protein FtsZ (Staphylococcus aureus); experiment: Inhibition of Staphylococcus aureus N-terminal 6His-tagged FtsZ polymerization expressed in Escherichia coli BL21 (DE3) at 25 uM relative to control
How it was run: (§3)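 Purified S. aureus FtsZ polymerization with GTP, followed as light scattering (absorbance 600 nm) over time. Compound was tested at 12.5–100 µM against a 1% DMSO vehicle, and inhibition was read at 500 s. Triplicate.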

[4] = target: T1, Cell division protein FtsZ (Staphylococcus aureus); experiment: Inhibition of Staphylococcus aureus N-terminal 6His-tagged FtsZ GTPase expressed in Escherichia coli BL21 (DE3) at 100 uM
Staphylococcus aureus [5] = experiment: Antibacterial activity against Staphylococcus aureus ATCC BAA-41 at […] after 24 hrs by time kill assay; type: functional, organism-based
How it was run: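 Time-kill assay. S. aureus BAA-41 was grown in CA-MH broth to mid-log phase (OD595 0.8), then diluted to 5×10^5 CFU/mL. […] Samples were taken at 0–24 h and plated on drug-free CA-MH agar for 24 h. Triplicates.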

Staphylococcus aureus [6] = experiment: Synergistic bactericidal activity against Staphylococcus aureus ATCC BAA-41 at 1 to 16 times MIC in presence of methicillin up to 24 hrs by time kill assay; type: functional, organism-based; how it was run: as §2
[7] = target: T1, Cell division protein FtsZ (Staphylococcus aureus); experiment: Inhibition of Staphylococcus aureus N-terminal 6His-tagged FtsZ polymerization expressed in Escherichia coli BL21 (DE3) at 50 uM relative to control; how it was run: as §3
[8] = target: T1, Cell division protein FtsZ (Staphylococcus aureus); experiment: Inhibition of Staphylococcus aureus N-terminal 6His-tagged FtsZ polymerization expressed in Escherichia coli BL21 (DE3) assessed as single strands at 100 uM in presence of GTP by TEM analysis; how it was run: as §1
[9] = target: T1, Cell division protein FtsZ (Staphylococcus aureus); experiment: Inhibition of Staphylococcus aureus N-terminal 6His-tagged FtsZ polymerization expressed in Escherichia coli BL21 (DE3) assessed as short strands at 100 uM in presence of GTP by TEM analysis; how it was run: as §1
[10] = target: T1, Cell division protein FtsZ (Staphylococcus aureus); experiment: Inhibition of Staphylococcus aureus N-terminal 6His-tagged FtsZ polymerization expressed in Escherichia coli BL21 (DE3) at 100 uM relative to control; how it was run: as §3
[11] = target: T1, Cell division protein FtsZ (Staphylococcus aureus); experiment: Inhibition of Staphylococcus aureus N-terminal 6His-tagged FtsZ polymerization expressed in Escherichia coli BL21 (DE3); how it was run: as §3
[12] = target: T1, Cell division protein FtsZ (Staphylococcus aureus); experiment: Inhibition of Staphylococcus aureus N-terminal 6His-tagged FtsZ polymerization expressed in Escherichia coli BL21 (DE3) assessed as reduction in filament formation in presence of GTP by TEM analysis; how it was run: as §1
[13] = target: T1, Cell division protein FtsZ (Staphylococcus aureus); experiment: Inhibition of Staphylococcus aureus N-terminal 6His-tagged FtsZ polymerization expressed in Escherichia coli BL21 (DE3) assessed as reduced strands at 100 uM in presence of GTP by TEM analysis; how it was run: as §1
Staphylococcus aureus [14] = experiment: Antibacterial activity against multidrug-resistant Staphylococcus aureus ATCC 43300 infected in BALB/C mouse assessed as mouse survival at 50 mg/kg, ip bid measured after 5 days relative to control; type: functional

Structure (SMILES): CCCCCCCCCNc1ccc(F)c(C(N)=O)c1F
- inhibition [1]: Active
- Activity (Staphylococcus aureus [2]): Active
- inhibition [3]: 34%
- inhibition [4]: inactive
- Activity (Staphylococcus aureus [5]): inactive
- Activity (Staphylococcus aureus [6]): Active
- inhibition [7]: 39%
- inhibition [8]: Active
- inhibition [9]: Active
- inhibition [10]: 47%
- inhibition [11]: Dose-dependent effect
- inhibition [12]: Dose-dependent effect
- inhibition [13]: Active

Structure (SMILES): CCCCCCCCCNc1ccc(F)c(C(N)=O)c1F.Cl
- Activity (Staphylococcus aureus [14]): 33%
